The text below walks through data of ChEMBL document CHEMBL4811241, “Revisiting Pyrazolo[3,4-d]pyrimidine Nucleosides as Anti-Trypanosoma cruzi and Antileishmanial Agents” (J Med Chem, 2021).

For one data set, the system named is Trypanosoma cruzi. Briefly: Antitrypanosomal activity against nifurtimox-sensitive Trypanosoma cruzi Tulahuen CL2 infected in human MRC-5 SV2 cells assessed as inhibition of parasite growth measured after 7 days by spectrophotometric analysis. In kind it is functional, organism-based. The settings on record: Tulahuen CL2, MRC-5 SV2, 168 h.
Another data set has as its system Leishmania infantum. Description: Antileishmanial activity against amastigote form of Leishmania infantum MHOM/MA(BE)/67 infected in Swiss mouse peritoneal macrophages assessed as reduction in parasite growth treated at 2 hrs post-infection and measured after 5 days by Giemsa staining based microscopic analysis. In kind it is functional, organism-based. The note with it: MHOM/MA(BE)/67, Peritoneal macrophage. The gist of the method:
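Swiss mouse peritoneal macrophages, harvested after 2-day potato-starch stimulation, infected 48 h after plating; compounds added 2 h post-infection.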

Data set [1] can be described thus: Cytotoxicity against Swiss mouse peritoneal macrophages assessed as cell detachment, lysis and granulation measured after 5 days by microscopic analysis. The class given is cell-based, Peritoneal macrophage. The note with it: time 5 day. The method in brief: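 Scored within the Leishmania macrophage assay over 5 days: detachment, lysis and granulation judged semi-quantitatively by microscopy across at least 500 cells. CC50 derived from % reduction in normal cells versus untreated wells.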

Data set [2] is described as follows: Cytotoxicity against human MRC-5 SV2 cells assessed as reduction in cell growth measured after 3 days by resazurin dye based fluorometric analysis. The note with it: time 3 day. On the technique in general: The colour change of resazurin is a common sign of viable cells or microbes.
Data set [3] in a line: Selectivity index, ratio of CC50 for human MRC-5 SV2 cells to IC50 for antitrypanosomal activity against nifurtimox-sensitive Trypanosoma cruzi Tulahuen CL2 infected in human MRC-5 SV2 cells. The note with it: read-out: Ratio CC50/IC50. The class given is toxicity, cell-based. The gist of the method: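 Ratio of MRC-5SV2 CC50 (3-day resazurin assay) to IC50 against T. cruzi amastigotes in MRC-5SV2 cells (7-day CPRG assay).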

Structures are written as SMILES. pIC50: −log10 of the molar value.

On to `Nc1ncnc2c1c(-c1cc(F)c(Cl)c(F)c1)nn2[C@@H]1O[C@H](CO)[C@@H](O)[C@H]1O`, for which the pIC50 in the data set with Trypanosoma cruzi was 5.88; with Leishmania infantum, less than 4.19. The CC50 at 120 h in data set [1] was more than 64 µM. The CC50 at 72 h in data set [2] was more than 64 µM. Also, in data set [3], the selectivity ratio was more than 17.
With `Nc1ncnc2c1c(-c1ccc(OC(F)(F)F)cc1)nn2[C@@H]1O[C@H](CO)[C@@H](O)[C@H]1O`, the pIC50 in the data set with Trypanosoma cruzi is 4.81; in the data set with Leishmania infantum, less than 4.19. Moreover, in data set [1], the CC50 at 120 h is more than 64 µM. Also, in data set [2], the CC50 at 72 h was more than 64 µM. Also, the selectivity ratio in data set [3] is more than 4.
`Cn1cc(-c2nn([C@@H]3O[C@H](CO)[C@@H](O)[C@H]3O)c3ncnc(N)c23)cn1`: the pIC50 in the data set with Trypanosoma cruzi is 4.34; with Leishmania infantum it was less than 4.19. Also, in data set [1], the half-maximal cytotoxic concentration (CC50) at 120 h is more than 64 µM. In data set [2], the CC50 at 72 h was more than 64 µM. Moreover, the selectivity ratio in data set [3] is more than 1.
For the compound `Cc1ccc(-c2nn([C@@H]3O[C@H](CO)[C@@H](O)[C@H]3O)c3ncnc(N)c23)cc1`, the pIC50 in the data set with Trypanosoma cruzi is 5.75; with Leishmania infantum it was less than 4.19. Further, the CC50 at 120 h in data set [1] is more than 64 µM. In addition, the cytotoxic concentration (CC50) at 72 h in data set [2] was more than 64 µM. For the same compound, the selectivity ratio in data set [3] was more than 36.
As to `CC(C)c1nn([C@@H]2O[C@H](CO)[C@@H](O)[C@H]2O)c2ncnc(N)c12`, the negative logarithm of the IC50 (pIC50) in the data set on Trypanosoma cruzi and with Leishmania infantum was less than 4.19 in each case. The cytotoxic concentration (CC50) at 120 h in data set [1] was more than 64 µM. In data set [2], the CC50 at 72 h was determined as 10.6 µM. Besides, the selectivity ratio in data set [3] was less than 1.
Regarding `Cc1cc(-c2nn([C@@H]3O[C@H](CO)[C@@H](O)[C@H]3O)c3ncnc(N)c23)ccc1Cl`, the negative-log IC50 (pIC50) with Trypanosoma cruzi was 6.09; in the data set with Leishmania infantum it was less than 4.19. For the same compound, the 50% cytotoxic concentration (CC50) at 120 h in data set [1] is more than 64 µM. The half-maximal cytotoxic concentration (CC50) at 72 h in data set [2] was more than 64 µM. Moreover, the selectivity ratio in data set [3] was more than 79.
For `COc1ccc(-c2nn([C@@H]3O[C@H](CO)[C@@H](O)[C@H]3O)c3ncnc(N)c23)cc1`, the negative logarithm of the IC50 (pIC50) is 4.74 with Trypanosoma cruzi and less than 4.19 in the data set with Leishmania infantum. For the same compound, the 50% cytotoxic concentration (CC50) at 120 h in data set [1] was more than 64 µM. Besides, in data set [2], the CC50 at 72 h was more than 64 µM. For the same compound, in data set [3], the selectivity ratio was more than 4.
For `Nc1ncnc2c1c(-c1ccc(F)c(F)c1)nn2[C@@H]1O[C@H](CO)[C@@H](O)[C@H]1O`, the results for the negative logarithm of the IC50 (pIC50) in the data set on Trypanosoma cruzi and in the data set on Leishmania infantum were 5.37 and less than 4.19, respectively. In data set [1], the CC50 at 120 h was more than 64 µM. Further, the CC50 at 72 h in data set [2] is more than 64 µM. In addition, in data set [3], the selectivity ratio is more than 15.
For the compound `Nc1ncnc2c1c(-c1ccc(Cl)c(F)c1)nn2[C@@H]1O[C@H](CO)[C@@H](O)[C@H]1O`, the values for the negative-log IC50 (pIC50) with Trypanosoma cruzi and with Leishmania infantum were 5.92 and less than 4.19, respectively. Further, the CC50 at 120 h in data set [1] is more than 64 µM. For the same compound, the cytotoxic concentration (CC50) at 72 h in data set [2] was more than 64 µM. For the same compound, in data set [3], the selectivity ratio was more than 54.
For the compound `Nc1ncnc2c1c(-c1ccccc1)nn2[C@@H]1O[C@H](CO)[C@@H](O)[C@H]1O`, the pIC50 with Trypanosoma cruzi is 4.88; in the data set with Leishmania infantum, less than 4.19. The 50% cytotoxic concentration (CC50) at 120 h in data set [1] is more than 64 µM. The CC50 at 72 h in data set [2] was more than 64 µM. In data set [3], the selectivity ratio was more than 5.
Regarding `Cc1csc(-c2nn([C@@H]3O[C@H](CO)[C@@H](O)[C@H]3O)c3ncnc(N)c23)c1`, the pIC50 was 4.49 in the data set on Trypanosoma cruzi and less than 4.19 in the data set on Leishmania infantum. Further, in data set [1], the CC50 at 120 h was more than 64 µM. Besides, the 50% cytotoxic concentration (CC50) at 72 h in data set [2] was more than 64 µM. For the same compound, in data set [3], the selectivity ratio is more than 2.
`Nc1ncnc2c1c(-c1ccc(Cl)c(C(F)(F)F)c1)nn2[C@@H]1O[C@H](CO)[C@@H](O)[C@H]1O`: the results for the pIC50 with Trypanosoma cruzi and in the data set on Leishmania infantum were 4.36 and less than 4.19, respectively. Also, the CC50 at 120 h in data set [1] was more than 64 µM. Also, in data set [2], the CC50 at 72 h was more than 64 µM. Besides, the selectivity ratio in data set [3] was more than 1.
Regarding `Nc1ncnc2c1c(-c1ccc(Cl)s1)nn2[C@@H]1O[C@H](CO)[C@@H](O)[C@H]1O`, the figures for the pIC50 in the data set with Trypanosoma cruzi and in the data set on Leishmania infantum were 5.59 and less than 4.19, respectively. Further, the CC50 at 120 h in data set [1] was more than 64 µM. Besides, the cytotoxic concentration (CC50) at 72 h in data set [2] stood at 47.3 µM. The selectivity ratio in data set [3] was 14.
The matching figures for `Nc1ncnc2c1c(-c1ccc([N+](=O)[O-])cc1)nn2[C@@H]1O[C@H](CO)[C@@H](O)[C@H]1O`: 4.99, less than 4.19, more than 64 µM, more than 64 µM and more than 6.
Regarding `O=c1[nH]cnc2c1c(Br)nn2[C@@H]1O[C@H](CO)[C@@H](F)[C@H]1O`, the pIC50 in the data set with Trypanosoma cruzi and in the data set with Leishmania infantum was less than 4.19 throughout. In data set [1], the half-maximal cytotoxic concentration (CC50) at 120 h is more than 64 µM. For the same compound, the 50% cytotoxic concentration (CC50) at 72 h in data set [2] is more than 64 µM.
With `CNC(=O)c1nn([C@@H]2O[C@H](CO)[C@@H](O)[C@H]2O)c2ncnc(N)c12`, the negative-log IC50 (pIC50) with Trypanosoma cruzi was 5.40; in the data set on Leishmania infantum, less than 4.19. Besides, the CC50 at 120 h in data set [1] was more than 64 µM. Besides, in data set [2], the half-maximal cytotoxic concentration (CC50) at 72 h is more than 64 µM. Also, the selectivity ratio in data set [3] came to 16.
On to `COc1cc(-c2nn([C@@H]3O[C@H](CO)[C@@H](O)[C@H]3O)c3ncnc(N)c23)ccc1Cl`, for which the results for the pIC50 in the data set with Trypanosoma cruzi and in the data set on Leishmania infantum were 5.94 and less than 4.19, respectively. Moreover, the CC50 at 120 h in data set [1] was more than 64 µM. The CC50 at 72 h in data set [2] is more than 64 µM. Also, in data set [3], the selectivity ratio was more than 56.
Take `Oc1ncnc2[nH]nc(Br)c12`: the pIC50 in the data set on Trypanosoma cruzi and in the data set with Leishmania infantum was less than 4.19 in each case. Besides, the cytotoxic concentration (CC50) at 120 h in data set [1] was more than 64 µM. The half-maximal cytotoxic concentration (CC50) at 72 h in data set [2] was more than 64 µM.
On to `Nc1ncnc2c1c(-c1ccc(Cl)c(Cl)c1)nn2[C@@H]1O[C@H](CO)[C@@H](O)[C@H]1O`, for which the negative logarithm of the IC50 (pIC50) in the data set with Trypanosoma cruzi was 5.55; with Leishmania infantum, less than 4.19. In addition, the CC50 at 120 h in data set [1] is more than 64 µM. In addition, in data set [2], the 50% cytotoxic concentration (CC50) at 72 h is more than 64 µM. Also, in data set [3], the selectivity ratio is more than 23.
Turning to `Nc1ncnc2c1c(-c1ccc(F)c(Cl)c1)nn2[C@@H]1O[C@H](CO)[C@@H](O)[C@H]1O`, the figures for the negative logarithm of the IC50 (pIC50) in the data set on Trypanosoma cruzi and in the data set with Leishmania infantum were 5.33 and less than 4.19, respectively. The cytotoxic concentration (CC50) at 120 h in data set [1] is more than 64 µM. Besides, the CC50 at 72 h in data set [2] is more than 64 µM. Further, the selectivity ratio in data set [3] was more than 14.
Take `N#Cc1cc(-c2nn([C@@H]3O[C@H](CO)[C@@H](O)[C@H]3O)c3ncnc(N)c23)ccc1Cl`: the pIC50 in the data set on Trypanosoma cruzi and in the data set on Leishmania infantum was less than 4.19 in each case. The half-maximal cytotoxic concentration (CC50) at 120 h in data set [1] is more than 64 µM. In data set [2], the cytotoxic concentration (CC50) at 72 h is more than 64 µM.
With `CCOc1cc(-c2nn([C@@H]3O[C@H](CO)[C@@H](O)[C@H]3O)c3ncnc(N)c23)ccc1Cl`, the figures for the negative logarithm of the IC50 (pIC50) in the data set with Trypanosoma cruzi and in the data set with Leishmania infantum were 4.34 and less than 4.19, respectively. Besides, the CC50 at 120 h in data set [1] is more than 64 µM. Moreover, the cytotoxic concentration (CC50) at 72 h in data set [2] was more than 64 µM. Moreover, the selectivity ratio in data set [3] is more than 1.
`Nc1ncnc2c1c(CCc1ccccc1)nn2[C@@H]1O[C@H](CO)[C@@H](O)[C@H]1O`: the pIC50 in the data set with Trypanosoma cruzi was 4.28; in the data set with Leishmania infantum, less than 4.19. Moreover, the cytotoxic concentration (CC50) at 120 h in data set [1] is more than 64 µM. In data set [2], the CC50 at 72 h is more than 64 µM. In addition, the selectivity ratio in data set [3] is more than 1.
As for `Nc1ncnc2c1c(Br)nn2[C@H]1C[C@H](O)[C@@H](CO)O1`, the negative logarithm of the IC50 (pIC50) in the data set with Trypanosoma cruzi is 4.27; in the data set with Leishmania infantum it was less than 4.19. The CC50 at 120 h in data set [1] is more than 64 µM. The cytotoxic concentration (CC50) at 72 h in data set [2] turned out to be 24.9 µM.
The matching figures for `Nc1ncnc2c1c(C1CC1)nn2[C@@H]1O[C@H](CO)[C@@H](O)[C@H]1O`: less than 4.19, less than 4.19, more than 64 µM and more than 64 µM.
Consider `O=c1[nH]cnc2c1cnn2[C@@H]1O[C@H](CO)[C@@H](F)[C@H]1O`, for which the negative logarithm of the IC50 (pIC50) with Trypanosoma cruzi and with Leishmania infantum was less than 4.19 throughout. Besides, the CC50 at 120 h in data set [1] is more than 64 µM. For the same compound, the CC50 at 72 h in data set [2] is more than 64 µM.

In general, pIC50 refers to the negative decadic logarithm of the IC50, by convention in mol/L. By CC50 is commonly meant the concentration giving 50% cytotoxicity.
